Reference: ChEMBL document CHEMBL2311465, “Synthesis of novel naphthoquinone aliphatic amides and esters and their anticancer evaluation” (Eur J Med Chem, 2013)
Active and inactive are the calls of the source. No cut-off for these calls is given here.

Legend:
Vero = assay: Cytotoxicity against african geen monkey Vero cells after 4 days by GFP reporter assay; format: cell-based, Chlorocebus sabaeus
Method in brief: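 Vero cells (GFP-expressing, grown with geneticin at 37 °C, 5% CO2) added to test compounds diluted in 0.5% DMSO and incubated 4 days at 37 °C, 5% CO2. Bottom-read fluorescence at ex 485/em 535 nm; day-0 background subtracted from the day-4 signal. Typical values from six replicate experiments.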

KB = assay: Cytotoxicity against human KB cells after 3 days by resazurin microplate assay; format: functional, cell-based; details: 72 h
Method in brief: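 KB cells (ATCC CCL-17) harvested in log phase and diluted to 7 × 10^4 cells/mL, then added to samples diluted in 0.5% DMSO. Incubated 3 days at 37 °C, 5% CO2, then resazurin added and plates held 4 h at 37 °C. Fluorescence read at ex 530/em 590 nm. IC50 fitted from 6 two-fold serial concentrations; six replicate experiments.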

[1] = biological target: DNA topoisomerase 2-alpha (Homo sapiens) (UniProt P11388); assay: Inhibition of human topoisomerase 2-alpha-mediated decatenation of kinetoplast DNA at 50 uM after 1 hr by agarose gel electrophoretic analysis
Method in brief: (§1)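 kDNA (60 ng) incubated with 2 units of human TopoIIα, with or without compound, for 1 h at 37 °C. Buffer: 50 mM Tris-Cl pH 8.0, 150 mM NaCl, 10 mM MgCl2, 0.5 mM dithiothreitol, 2 mM ATP. Decatenation judged by presence or absence of enzyme activity.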

[2] = biological target: DNA topoisomerase 2-alpha (Homo sapiens) (UniProt P11388); assay: Inhibition of human topoisomerase 2-alpha-mediated decatenation of kinetoplast DNA at 5 uM after 1 hr by agarose gel electrophoretic analysis; method in brief: as §1
[3] = biological target: DNA topoisomerase 2-alpha (Homo sapiens) (UniProt P11388); assay: Inhibition of human topoisomerase 2-alpha-mediated decatenation of kinetoplast DNA at 10 to 20 uM after 1 hr by agarose gel electrophoretic analysis; method in brief: as §1
[4] = Chlorocebus sabaeus, Vero, 96 h, read-out: IC50

DNA topoisomerase 2-alpha (Homo sapiens), sequence (P11388 whole entry): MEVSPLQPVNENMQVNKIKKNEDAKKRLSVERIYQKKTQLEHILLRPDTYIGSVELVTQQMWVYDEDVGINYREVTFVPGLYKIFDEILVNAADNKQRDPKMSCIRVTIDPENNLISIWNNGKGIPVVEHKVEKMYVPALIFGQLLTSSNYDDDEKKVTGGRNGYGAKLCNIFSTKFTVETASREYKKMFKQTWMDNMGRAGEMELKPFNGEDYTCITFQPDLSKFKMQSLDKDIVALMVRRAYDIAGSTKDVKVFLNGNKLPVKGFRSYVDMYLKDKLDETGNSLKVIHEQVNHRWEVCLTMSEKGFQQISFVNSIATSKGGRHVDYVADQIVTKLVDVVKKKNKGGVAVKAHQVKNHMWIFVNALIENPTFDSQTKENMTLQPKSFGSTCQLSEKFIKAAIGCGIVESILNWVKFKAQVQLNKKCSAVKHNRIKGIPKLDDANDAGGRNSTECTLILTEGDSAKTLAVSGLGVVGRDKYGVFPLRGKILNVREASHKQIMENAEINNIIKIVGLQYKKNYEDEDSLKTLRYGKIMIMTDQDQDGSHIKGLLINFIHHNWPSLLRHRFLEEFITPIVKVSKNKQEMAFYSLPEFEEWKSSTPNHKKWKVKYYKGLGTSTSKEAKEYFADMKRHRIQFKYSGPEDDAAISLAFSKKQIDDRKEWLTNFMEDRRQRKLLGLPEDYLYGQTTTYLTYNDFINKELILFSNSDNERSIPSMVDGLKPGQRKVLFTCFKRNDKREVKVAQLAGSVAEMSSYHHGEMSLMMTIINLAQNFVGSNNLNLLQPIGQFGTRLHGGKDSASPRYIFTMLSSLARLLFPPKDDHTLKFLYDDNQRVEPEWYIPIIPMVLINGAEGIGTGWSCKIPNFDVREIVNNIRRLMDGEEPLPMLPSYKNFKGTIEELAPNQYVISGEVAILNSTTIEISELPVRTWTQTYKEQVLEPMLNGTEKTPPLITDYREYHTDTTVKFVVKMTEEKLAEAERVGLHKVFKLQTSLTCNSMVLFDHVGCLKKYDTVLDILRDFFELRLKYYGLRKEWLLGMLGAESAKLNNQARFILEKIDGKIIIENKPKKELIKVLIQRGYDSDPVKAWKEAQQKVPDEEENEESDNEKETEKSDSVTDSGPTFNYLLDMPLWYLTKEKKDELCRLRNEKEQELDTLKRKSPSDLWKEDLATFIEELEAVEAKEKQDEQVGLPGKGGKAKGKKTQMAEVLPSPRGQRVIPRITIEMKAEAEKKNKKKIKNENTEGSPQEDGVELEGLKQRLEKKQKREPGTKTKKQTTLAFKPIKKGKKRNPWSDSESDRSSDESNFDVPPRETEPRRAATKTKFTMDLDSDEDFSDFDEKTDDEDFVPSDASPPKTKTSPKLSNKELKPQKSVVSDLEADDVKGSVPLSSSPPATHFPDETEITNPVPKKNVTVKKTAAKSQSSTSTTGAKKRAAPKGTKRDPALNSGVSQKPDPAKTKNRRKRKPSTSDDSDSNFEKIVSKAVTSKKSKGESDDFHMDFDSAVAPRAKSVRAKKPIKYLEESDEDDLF

Row | SMILES | IC50 (KB) [µM] | IC50 (Vero; [4]) [µM] | further results
1 | CC(C)C(=O)NCC(C)(C)CC1=C(O)C(=O)c2ccccc2C1=O | 94.6 | – | IC50 (Vero; vero): Non-toxic
2 | CCCCCCCCCCCC(=O)NCC(C)(C)CC1=C(O)C(=O)c2ccccc2C1=O | 12.8 | 13.9 | –
3 | CCCCCCCCCC(=O)NCC(C)(C)CC1=C(O)C(=O)c2ccccc2C1=O | 18.5 | 15 | –
4 | CCCC(C)C(=O)NCC(C)(C)CC1=C(O)C(=O)c2ccccc2C1=O (configuration not stated) | 47.1 | 48.1 | inhibition [1]: Active
5 | CCCCCCCCCCCCCCCCCC(=O)OCC(C)(C)CC1=C(O)C(=O)c2ccccc2C1=O | 76.7 | – | –
6 | CCCCCCCCCCCCCCCC(=O)NCC(C)(C)CC1=C(O)C(=O)c2ccccc2C1=O | 5.12 | 5.6 | inhibition [2]: inactive; inhibition [3]: Active; inhibition [1]: Active
7 | CCC(=O)OCC(C)(C)CC1=C(O)C(=O)c2ccccc2C1=O | 84.4 | – | –
8 | CCCC(=O)OCC(C)(C)CC1=C(O)C(=O)c2ccccc2C1=O | 43 | – | –
9 | CCCCCCCCCCCCCC(=O)OCC(C)(C)CC1=C(O)C(=O)c2ccccc2C1=O | 51.4 | – | –
10 | CC(C)C(=O)OCC(C)(C)CC1=C(O)C(=O)c2ccccc2C1=O | 14.4 | – | –
11 | CCC(C)C(=O)OCC(C)(C)CC1=C(O)C(=O)c2ccccc2C1=O (configuration not stated) | 4.65 | – | –
12 | CCCCCCCCCCCC(=O)OCC(C)(C)CC1=C(O)C(=O)c2ccccc2C1=O | 35.7 | – | –
13 | CCCCCCCCCCCCCC(=O)NCC(C)(C)CC1=C(O)C(=O)c2ccccc2C1=O | 25.1 | 9.81 | –
14 | CCCCCCCCCCC(=O)NCC(C)(C)CC1=C(O)C(=O)c2ccccc2C1=O | 17.6 | 14.9 | –
15 | CCCCCCCCCCC(=O)OCC(C)(C)CC1=C(O)C(=O)c2ccccc2C1=O | 54.8 | – | –
16 | CCCCCCCC(=O)OCC(C)(C)CC1=C(O)C(=O)c2ccccc2C1=O | 38.3 | – | –

Row | SMILES | IC50 (KB) [µM] | IC50 (Vero; [4]) [µM] | further results
17 | CCCCCCCCCCCCCCCCCC(=O)NCC(C)(C)CC1=C(O)C(=O)c2ccccc2C1=O | 6.35 | 5.76 | –
18 | CCCCCCCCC(=O)NCC(C)(C)CC1=C(O)C(=O)c2ccccc2C1=O | 19.7 | 16.7 | –
19 | CCCCCCC(=O)OCC(C)(C)CC1=C(O)C(=O)c2ccccc2C1=O | 14.4 | – | –
20 | CCCCCCCC(=O)NCC(C)(C)CC1=C(O)C(=O)c2ccccc2C1=O | 24.6 | 18.4 | –
21 | CCCCCC(=O)OCC(C)(C)CC1=C(O)C(=O)c2ccccc2C1=O | 41 | – | –
22 | CCCCCCC(=O)NCC(C)(C)CC1=C(O)C(=O)c2ccccc2C1=O | 28.2 | 24.8 | –
23 | CCCC(C)C(=O)OCC(C)(C)CC1=C(O)C(=O)c2ccccc2C1=O (configuration not stated) | 1.76 | – | inhibition [1]: Active
24 | CCCCCC(=O)NCC(C)(C)CC1=C(O)C(=O)c2ccccc2C1=O | 40.2 | 46.6 | –
25 | CCCCC(=O)OCC(C)(C)CC1=C(O)C(=O)c2ccccc2C1=O | 27.8 | – | –
26 | CCCCCCC(C)C(=O)NCC(C)(C)CC1=C(O)C(=O)c2ccccc2C1=O (configuration not stated) | 23.7 | 15.5 | –
27 | CCCCCCCCC(=O)OCC(C)(C)CC1=C(O)C(=O)c2ccccc2C1=O | 38.7 | – | –
28 | COc1cccc2c1C(=O)c1c(O)c3c(c(O)c1C2=O)C[C@@](O)(C(=O)CO)C[C@@H]3O[C@H]1C[C@H](N)[C@H](O)[C@H](C)O1 [DOXORUBICIN] | 0.96 | – | –
29 | CCCCCCC(C)C(=O)OCC(C)(C)CC1=C(O)C(=O)c2ccccc2C1=O (configuration not stated) | 16.8 | – | –
30 | CCC(C)C(=O)NCC(C)(C)CC1=C(O)C(=O)c2ccccc2C1=O (configuration not stated) | 102 | – | IC50 (Vero; vero): Non-toxic
31 | CCCCCCCCCCCCCCCC(=O)OCC(C)(C)CC1=C(O)C(=O)c2ccccc2C1=O | 27.1 | – | inhibition [1]: Active
32 | CCCCCCCCCC(=O)OCC(C)(C)CC1=C(O)C(=O)c2ccccc2C1=O | 55.5 | – | –
